Measurements as given in ChEMBL document CHEMBL2057074, “Design, synthesis and biological activity of 6-substituted carbamoyl benzimidazoles as new nonpeptidic angiotensin II AT₁ receptor antagonists” (Bioorg Med Chem, 2012).
Numbering of substitutions follows the chain as printed. In brackets after ≈: the same amount, converted by molar mass.

Assays:
[1] = Toxicity against Photobacterium phosphoreum expressing T3 mutation after 15 mins by Microtox assay; format: organism-based
Procedure, shortened: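 Microtox test with luminescent Photobacterium phosphoreum. Samples were incubated with bacteria for 15 min before reading inhibition of bacterial luminescence, testing up to the saturated concentration level. LC50 is the concentration in water inhibiting 50% of the test batch.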

[2] = target: T1, Type-1 angiotensin II receptor (Homo sapiens, UniProt P30556); test: Displacement of [125I]Sar1Ile8-Ang2 from angiotensin AT1 receptor after 180 mins by gamma counting
T1 sequence (P30556 whole entry): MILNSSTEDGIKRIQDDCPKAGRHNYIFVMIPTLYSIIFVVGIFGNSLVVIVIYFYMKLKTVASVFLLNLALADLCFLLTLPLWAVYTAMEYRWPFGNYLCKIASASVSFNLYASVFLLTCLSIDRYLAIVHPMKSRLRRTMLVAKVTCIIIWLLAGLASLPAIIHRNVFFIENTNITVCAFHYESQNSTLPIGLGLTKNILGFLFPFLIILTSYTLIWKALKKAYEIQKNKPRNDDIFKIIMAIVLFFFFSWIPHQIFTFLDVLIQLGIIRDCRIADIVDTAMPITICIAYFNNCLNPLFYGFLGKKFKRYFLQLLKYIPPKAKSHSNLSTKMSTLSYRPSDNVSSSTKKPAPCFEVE

[3] = target: T2, Type-1 angiotensin II receptor (Oryctolagus cuniculus, UniProt P34976); test: Antagonist activity at AT1 receptor in Japanese white rabbit thoracic aorta assessed as inhibition of […] contraction incubated 30 mins post KCl-induction for 1 hr; format: functional, tissue-based; conditions: read-out: pA2 (converted)
T2 sequence (P34976 whole entry): T1 sequence (P30556 whole entry) with I2M, V49A, I254V, I270V, R272H, R311K, T349S, A353V
Procedure, shortened: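 Isolated rabbit aortic strips equilibrated 1 h with washes every 15 min. 67 mM KCl was given first to check tissue sensitivity and set the maximal contractile response. After a 30 min washout, test substances or their vehicles were added and contractile responses recorded.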

Rattus norvegicus = test: Antihypertensive activity in non-fasted spontaneous hypertensive rat assessed as decrease in mean arterial blood pressure at 10 mg/kg, po by tail plethysmography relative to control; format: functional, Artery
Procedure, shortened: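 Male SHR aged 19–21 weeks, conscious and unanesthetised, six per group; controls got vehicle at 10 mL/kg. […] Blood pressure and heart rate measured by tail plethysmography after a warming period; data given as means SEM.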

CCCc1nc2c(C)cc(-c3nc4ccccc4n3C)cc2n1Cc1ccc(-c2ccccc2C(=O)O)cc1
LC50 at 0.25 h [1]: 100 µg/mL (≈ 194 µM)

CCCc1nc2c(C)cc(C(=O)NCc3ccccc3)cc2n1Cc1ccc(-c2ccccc2-c2nnn[nH]2)cc1
LC50 at 0.25 h [1]: 64 µg/mL (≈ 118 µM)
IC50 [2]: 410 nM

CCCc1nc2c(C)cc(C(=O)NCc3ccccc3OC)cc2n1Cc1ccc(-c2ccccc2-c2nnn[nH]2)cc1
LC50 at 0.25 h [1]: 66 µg/mL (≈ 115 µM)
IC50 [2]: 19.7 nM

CCCc1nc2c(C)cc(C(=O)NCc3cccc(OC)c3)cc2n1Cc1ccc(-c2ccccc2-c2nnn[nH]2)cc1
LC50 at 0.25 h [1]: > 100 µg/mL
IC50 [2]: 78.3 nM

CCCc1nc2c(C)cc(C(=O)NCc3ccc(OC)cc3)cc2n1Cc1ccc(-c2ccccc2-c2nnn[nH]2)cc1
LC50 at 0.25 h [1]: > 100 µg/mL
IC50 [2]: 119 nM

CCCc1nc2c(C)cc(C(=O)NCc3ccc(OC)c(OC)c3)cc2n1Cc1ccc(-c2ccccc2-c2nnn[nH]2)cc1
LC50 at 0.25 h [1]: > 100 µg/mL
IC50 [2]: 96.8 nM

CCCc1nc2c(C)cc(C(=O)NCCc3ccccc3)cc2n1Cc1ccc(-c2ccccc2-c2nnn[nH]2)cc1
LC50 at 0.25 h [1]: > 100 µg/mL
IC50 [2]: 1.3 nM
Kb [3]: 4.79 nM

CCCc1nc2c(C)cc(C(=O)NCC(C)c3ccccc3)cc2n1Cc1ccc(-c2ccccc2-c2nnn[nH]2)cc1 (stereo not drawn)
Activity (Rattus norvegicus): >30 mmHg
LC50 at 0.25 h [1]: > 100 µg/mL
IC50 [2]: 0.9 nM
Kb [3]: 1.7 nM

CCCc1nc2c(C)cc(C(=O)NCCc3cccc(OC)c3)cc2n1Cc1ccc(-c2ccccc2-c2nnn[nH]2)cc1
LC50 at 0.25 h [1]: > 100 µg/mL
IC50 [2]: 2.6 nM
Kb [3]: 14.8 nM

CCCc1nc2c(C)cc(C(=O)NCCc3ccc(OC)cc3)cc2n1Cc1ccc(-c2ccccc2-c2nnn[nH]2)cc1
LC50 at 0.25 h [1]: > 100 µg/mL
IC50 [2]: 22.5 nM

CCCc1nc2c(C)cc(C(=O)NCCc3cc(OC)ccc3OC)cc2n1Cc1ccc(-c2ccccc2-c2nnn[nH]2)cc1
LC50 at 0.25 h [1]: > 100 µg/mL
IC50 [2]: 78 nM

CCCc1nc2c(C)cc(C(=O)NCCc3ccc(OC)c(OC)c3)cc2n1Cc1ccc(-c2ccccc2-c2nnn[nH]2)cc1
LC50 at 0.25 h [1]: > 100 µg/mL
IC50 [2]: 3.7 nM
Kb [3]: 1.82 nM

CCCc1nc2c(C)cc(C(=O)NCCc3ccccc3F)cc2n1Cc1ccc(-c2ccccc2-c2nnn[nH]2)cc1
LC50 at 0.25 h [1]: 17 µg/mL (≈ 29.6 µM)
IC50 [2]: 37.6 nM

CCCc1nc2c(C)cc(C(=O)NCCc3ccc(F)cc3)cc2n1Cc1ccc(-c2ccccc2-c2nnn[nH]2)cc1
LC50 at 0.25 h [1]: 60 µg/mL (≈ 105 µM)
IC50 [2]: 209 nM

CCCCc1nc(Cl)c(CO)n1Cc1ccc(-c2ccccc2-c2nn[nH]n2)cc1 [LOSARTAN]
LC50 at 0.25 h [1]: 331 µg/mL (≈ 783 µM)
